Compounds with a hit are over-represented: about 1.9% of the library has one in this group of screens.
MBD2 inh = inhibitors of MBD2 binding to methylated DNA, primary screen, biochemical, TR-FRET, DNA-binding domain, human. Methyl-CpG-binding domain protein 2 (Homo sapiens), Q9UBB5. MBD2 binding to methylated oligonucleotide. inhibition, % at 4.4 µM. hit rate 0.31% among 370,000; in the data active = inhibition above about 13%
Target sequence (Q9UBB5 whole entry, looked up, the tested form may be a part): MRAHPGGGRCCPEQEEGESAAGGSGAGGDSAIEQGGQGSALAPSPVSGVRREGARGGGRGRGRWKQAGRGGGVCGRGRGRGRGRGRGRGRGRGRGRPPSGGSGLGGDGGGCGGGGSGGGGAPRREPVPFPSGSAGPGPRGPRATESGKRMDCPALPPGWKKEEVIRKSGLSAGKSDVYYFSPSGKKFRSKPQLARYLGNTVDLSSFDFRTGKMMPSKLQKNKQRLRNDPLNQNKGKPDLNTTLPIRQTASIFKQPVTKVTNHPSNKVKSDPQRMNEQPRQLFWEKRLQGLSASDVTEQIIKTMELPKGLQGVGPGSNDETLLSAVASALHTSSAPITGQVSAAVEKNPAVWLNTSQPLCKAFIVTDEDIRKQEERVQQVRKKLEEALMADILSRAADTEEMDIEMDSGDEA
DDE Tn6 FP inh = inhibitors of Tn6 peptide binding to fibrin DD(E), primary screen, biochemical, fluorescence polarization, human fibrin, Tn6 probe. Fibrinogen beta chain (Homo sapiens), P02675. Fibrin DD(E) TRITC-Tn6 fluorescence polarization displacement. inhibition, % at 8.3 µM. hit rate 0.21% among 370,000;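 active = inhibition above a per-campaign cutoff: mean of compounds within control limits plus 3 SD, cut at about 15% in these data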;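 note: 0% = median of all compound wells on the plate and 100% = blocking peptide control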
TDP2 absorb = human TDP2 enzyme inhibitors, primary screen, biochemical, epi absorbance, recombinant enzyme. Tyrosyl-DNA phosphodiesterase 2 (Homo sapiens), O95551. T5PNP hydrolysis, p-nitrophenol absorbance 415 nm. inhibition, % at 12.8 µM. hit rate 0.34% among 370,000. AID 720702, 2013;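 active = inhibition above the mean of all tested compounds plus 3 SD, set per campaign, cut at about 25% in these data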;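 note: 0% = DMSO with enzyme and 100% = buffer with substrate but no TDP2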
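Test system: Human TDP2 enzyme | Reagent: 5 mM T5PNP | Compound dosing: 12.8 µM single point, 1% DMSO | Incubation: Enzyme reaction with compound for 2 h at 37 °C | Technique: p-Nitrophenol epi absorbance | Read-out: % inhibition relative to enzyme-containing and enzyme-free wells | Benchmarks: High control without enzyme, low control DMSO plus TDP2 | Replicates: Singlicate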
UHRF1 MBD2 ctr = UHRF1 methylated DNA binding inhibitors, primary screen, counter-screen for MBD2 inhibitor project, biochemical, TR-FRET, human UHRF1, single concentration; E3 ubiquitin-protein ligase UHRF1 (Homo sapiens), Q96T88; UHRF1 binding to methylated oligo; inhibition, % at 4.4 µM; hit rate 0.75% among 370,000; in the data active = inhibition above about 21%;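 note: UHRF1 SRA domain binding a hemimethylated CpG hairpin DNA probe; 0% = median of test compound wells and 100% = reference inhibitor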
DDE Tn7 FP inh = inhibitors of Tn7 peptide binding to fibrin DD(E), primary screen, biochemical, fluorescence polarization, human fibrin, Tn7 probe. Fibrinogen beta chain (Homo sapiens), P02675. FP displacement of FITC-Tn7 peptide from fibrin DD(E); 0% = median of compound wells per plate. inhibition, % at 8.3 µM. hit rate 0.13% among 370,000. AID 720508, 2013;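 active = inhibition above the mean of compounds falling within the control limits plus 3 SD of them, cut at about 14% in these data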;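 note: 0% = plate median of compound wells and 100% = 10 µM Aha-Tn7 peptide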
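Test system: human clot-derived fibrin DD(E) complex / Quantity: 2 µM final DD(E) protein / Incubation: 10 min plus 3 h, room temperature / Measured by: fluorescence polarization / Benchmarks: high control of 10 µM Aha-Tn7 peptide / Replicates: singlicate testing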
LEDGF integ inh = blockers of LEDGF/p75-dependent integrase strand transfer – biochemical, TR-FRET, high throughput, primary screen | AID 743269, 2014 | TR-FRET IN-LEDGF/p75 DNA integration, Eu/Cy5 | hit rate 0.64% among 370,000 | HIV-1 integrase (with human LEDGF/p75) | inhibition, % at 3.7 µM;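 active = inhibition above the screen-wide mean plus 3 SD, cut at about 13% in these data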;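 note: signal is the Cy5 over europium emission ratio at 671 and 618 nm; 0% = plate median of compound wells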
IN multimer act = HIV-1 IN multimer formation enhancers, counter-screen for LEDGF/p75 integration inhibitor project, biochemical, TR-FRET | hit rate 17% among 2,000 | AID 1053131, 2014 | shares compounds with LEDGF integ inh | activation, % at 7.7 µM | TR-FRET HIV-1 integrase multimerization; in the data active = activation above about 8.9%
TR-FRET interf = TR-FRET optical interference artefacts, confirmation, artefact control for LEDGF/p75-dependent integration inhibitor project, biochemical, HIV-1 IN multimerization; shares compounds with LEDGF integ inh; TR-FRET optical interference counterscreen; inhibition, % at 7.7 µM; 2,000 tested, under 10 active; AID 1053135, 2014;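 active = inhibition above the mean over all tested compounds plus 3 SD, which no compound reached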;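 note: 0% = integrase with antibodies and DMSO and 100% = antibodies without integrase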
IN-LEDGF confirm = inhibitors of HIV-1 IN-LEDGF/p75 DNA integration, confirmation, biochemical, TR-FRET; hit rate 36% among 2,000; inhibition, % at 3.7 µM; TR-FRET LEDGF/p75-dependent HIV-1 integration; shares compounds with LEDGF integ inh; AID 1053136, 2014; in the data active = inhibition above about 14%
Numbers without * were called inactive.

Screening CSC1(SC2=NCCN2)SC2(NCCN2)S1 returned MBD2 inh 4, DDE Tn6 FP inh -1, TDP2 absorb 6, UHRF1 MBD2 ctr 5, DDE Tn7 FP inh 6, LEDGF integ inh 23*, IN multimer act 0, TR-FRET interf 2 and IN-LEDGF confirm -1.
Screening COC(=O)C1(C)NCCc2c1[nH]c1ccccc21 (centres undefined) returned MBD2 inh -4, DDE Tn6 FP inh 5, TDP2 absorb -6, UHRF1 MBD2 ctr 0, DDE Tn7 FP inh -1 and LEDGF integ inh 0.
COc1ccccc1-c1nnc2sc(COc3ccccc3)nn12 was read as MBD2 inh 3, DDE Tn6 FP inh 8, TDP2 absorb 9, UHRF1 MBD2 ctr -2, DDE Tn7 FP inh -5, LEDGF integ inh 28*, IN multimer act 1, TR-FRET interf -3 and IN-LEDGF confirm 7.
For Cc1c(F)cccc1NC(=O)CCCCCC1NC(=O)NC1C (centres undefined) the results were MBD2 inh 5, DDE Tn6 FP inh -5, TDP2 absorb 5, UHRF1 MBD2 ctr -2, DDE Tn7 FP inh -5, LEDGF integ inh 78*, IN multimer act -1, TR-FRET interf 5 and IN-LEDGF confirm 89*.
`O=C(CCSCc1cccc(Cl)c1)NC1CCCC1` gave MBD2 inh 1, DDE Tn6 FP inh -3, TDP2 absorb -2, UHRF1 MBD2 ctr 1, DDE Tn7 FP inh 3, LEDGF integ inh 51*, IN multimer act 3, TR-FRET interf -17 and IN-LEDGF confirm 5.
Screening COc1ccc(-c2cc3ncc(C(C)=O)c(C)n3n2)cc1 returned MBD2 inh 1, DDE Tn6 FP inh 3, TDP2 absorb 1, UHRF1 MBD2 ctr 1, DDE Tn7 FP inh 10, LEDGF integ inh 25*, IN multimer act 0, TR-FRET interf 0 and IN-LEDGF confirm -1.
Cc1cccc(NC(=S)NN2CCOCC2)c1C was read as MBD2 inh 1, DDE Tn6 FP inh 0, TDP2 absorb -11, UHRF1 MBD2 ctr 2, DDE Tn7 FP inh 1 and LEDGF integ inh 1.
For CC(=O)CC[C@@H]1CC[C@]2(CCCN(C(=O)C(C)(C)C)C2)O1 the results were MBD2 inh 6, DDE Tn6 FP inh 7, TDP2 absorb -1, UHRF1 MBD2 ctr 2, DDE Tn7 FP inh 4 and LEDGF integ inh -2.

Compound activity deposited in PubChem BioAssay by The Scripps Research Institute Molecular Screening Center.
